IMP-1 inh-1: blocks Pseudomonas aeruginosa IMP-1 metallo-beta-lactamase; inhibition, % at 5.6 µM; purified IMP-1, nitrocefin hydrolysis, epi-absorbance fluorescence; 0.45% of 290,000 active;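 active = inhibition above the mean plus 3 SD of all compounds in the same screening run, cut at about 4.5% in these data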;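 also: 0% = IMP-1 with DMSO and 100% = DMSO wells lacking enzyme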
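system = purified recombinant IMP-1 beta-lactamase | amount = 0.2 nM IMP-1, as dispensed | medium = HEPES buffer pH 7.1 with ZnSO4 and Brij 35 | times = 25 °C, 15 min preincubation, 25 min reaction | detection = plate fluorescence quenching by hydrolysis product, ex 480/em 530 nm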
SUMO Mot1 rescue: blocks SUMOylation pathway, rescuing yeast Mot1-301 growth. S. cerevisiae Mot1-301 growth rescue, ATP luminescence, 38.5C; percent above DMSO median, 100 means doubled. growth rescue, % at 18.8 µM. 1% of 320,000 active;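 active = every valid replicate shows activation above 250% relative to neutral control wells; inactive = the rest, any valid replicate at or below 250%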;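 also: OY570 slx delta 5 strain wells were the positive control but not used for scaling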
NLRP3 yeast inh: blocks the NALP3 inflammasome reconstituted in yeast; Yeast reconstituted NLRP3/ASC/caspase-1, beta-gal luminescence, 24 h; inhibition, % at 10 µM; 0.39% of 330,000 active; AID 2825;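 active = inhibition of 50% or more; inactive = inhibition below 50%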;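 also: plate controls were induced DMSO wells for no effect and uninduced yeast grown without galactose for full effect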
VIM-2 inh: blocks Pseudomonas aeruginosa VIM-2 metallo-beta-lactamase | purified VIM-2, nitrocefin hydrolysis, epi-absorbance fluorescence | inhibition, % at 5.6 µM | 0.89% of 290,000 active;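 active = inhibition above the mean of all tested compounds plus 3 SD, cutoff set per screening run, cut at about 7.5% in these data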;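 also: red hydrolysis product quenches plate fluorescence so inhibitors raise well fluorescence; 0% = enzyme with DMSO and 100% = DMSO without enzyme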
NALP1 yeast inh: blocks the NALP1 inflammasome reconstituted in yeast. S. cerevisiae NALP1/ASC/caspase-1 growth, X-gal OD620, 72 h. inhibition, % at 10 µM. 0.61% of 280,000 active. AID 2071; in the data active = inhibition mostly above about 24%, no sharp cut-off; inactive = mostly below about 32%
PolyA inh: yeast polyadenylation inhibition. activity score, % at 12 µM. 0.02% of 300,000 active. S. cerevisiae SKY197-pL101 polyadenylation reporter, beta-gal luminescence; efflux-impaired pdr1/pdr3 knockout yeast; score 100 = 6 SD above DMSO. AID 1875;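 active = lowest replicate activity score at least 50, where 100 means six control SD above control mean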;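 also: yeast exposed to compound for 9 h at 30 °C; higher score means more reporter readthrough which indicates perturbed polyadenylation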
IMP-1 inh-2: blocks IMP-1 metallo-beta-lactamase in VIM-2 selectivity screen. inhibition, % at 5.6 µM. 1,300 tested, under 10 active. purified IMP-1, nitrocefin hydrolysis, epi-absorbance fluorescence. shares compounds with VIM-2 inh. AID 1856; call rule not given here;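 also: 0% = enzyme with vehicle and 100% = vehicle without enzyme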
VIM-2 FRET ctr: inhibits VIM-2 in FRET assay to exclude epi-absorbance artifacts. inhibition, % at 5.6 µM. 23% of 1,300 active. purified VIM-2, CCF2 FRET substrate hydrolysis. shares compounds with VIM-2 inh;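 active = inhibition above the mean of all tested compounds plus 3 SD, cut at about 19% in these data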;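 also: 0% = VIM-2 plus DMSO and 100% = no enzyme wells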
TEM-1 inh: blocks E. coli TEM-1 beta-lactamase in VIM-2 selectivity screen; inhibition, % at 5.6 µM; shares compounds with VIM-2 inh; Purified TEM-1, nitrocefin hydrolysis, epi-absorbance fluorescence; 3% of 1,300 active;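 active = inhibition above that campaign's mean inhibition plus 3 SD, cut at about 0.46% in these data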;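 also: 0% = TEM-1 with DMSO and 100% = TEM-1 with 100 µM potassium clavulanate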
Target sequence (P62593 whole entry, looked up): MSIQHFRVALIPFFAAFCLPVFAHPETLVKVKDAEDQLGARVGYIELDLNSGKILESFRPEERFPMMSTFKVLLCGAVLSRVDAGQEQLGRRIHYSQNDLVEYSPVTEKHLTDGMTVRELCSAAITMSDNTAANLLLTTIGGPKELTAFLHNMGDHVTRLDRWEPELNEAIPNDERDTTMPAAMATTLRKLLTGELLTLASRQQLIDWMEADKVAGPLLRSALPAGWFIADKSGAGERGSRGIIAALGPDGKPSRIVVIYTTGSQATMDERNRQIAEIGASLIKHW
VIM-2 inh conf: confirmation of P. aeruginosa VIM-2 metallo-beta-lactamase inhibitors; shares compounds with VIM-2 inh; purified VIM-2, nitrocefin hydrolysis, epi-absorbance; inhibition, % at 5.6 µM; 96% of 1,300 active; AID 2187;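 active = inhibition of the VIM-2 beta-lactamase enzyme above about 11% from the earlier first-round screen, limit read from the data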;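 also: 0% = VIM-2 with DMSO and 100% = buffer wells without enzyme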
NALP3 yeast conf: NALP3 inhibition confirmation in yeast. AID 435006. 81% of 1,300 active. shares compounds with NLRP3 yeast inh. yeast expressing human NALP3, luminescence. inhibition, % at 10 µM; in the data active = inhibition above about 48%
Casp1 ASC ctr: counter-screen for NALP3 inhibitors: yeast caspase-1-ASC. yeast expressing Caspase-1-ASC, luminescence counter screen. inhibition, % at 10 µM. 66% of 1,000 active. shares compounds with NLRP3 yeast inh
NALP3 yeast rt: confirmation retest of NALP3 inhibitors in yeast. shares compounds with NLRP3 yeast inh. yeast expressing human NALP3, luminescence read-out. inhibition, % at 10 µM. 53% of 1,000 active
Numbers without * were called inactive; · = not tested or not shown. An excerpt weighted towards active compounds, which were near 2.9% of everything screened. Rule as the data show it, unless noted: active = inhibition above about 50%; inactive = the rest.

SMILES	IMP-1 inh-1	SUMO Mot1 rescue	NLRP3 yeast inh	VIM-2 inh	NALP1 yeast inh	PolyA inh	IMP-1 inh-2	VIM-2 FRET ctr	TEM-1 inh	VIM-2 inh conf	others
CCn1cc(C(=O)NCC(OC)OC)c(=O)c2cc(S(=O)(=O)N3CCOCC3)ccc21	-2.7	-4.0	15.4	-4.3	7.1	20.7	·	·	·	·
Cc1sc2ncnc(Oc3ccc(-n4ccnc4)cc3)c2c1C	-2.1	3.3	53.4*	73.7*	23.4	-3.3	-2.1	-7.1	-5.2	85.0*	NALP3 yeast conf=61.0*;Casp1 ASC ctr=69.0*;NALP3 yeast rt=48.4
Cc1cc(C(=O)CCl)c(C)n1CCc1ccccc1	-2.1	3.6	-115.5	-2.2	-48.5	-33.8	·	·	·	·	NALP3 yeast conf=24.6
COc1ccccc1C(=O)Nc1ccnn1C1CCN(Cc2cnn(C)c2C)CC1	0.0	77.9	9.1	57.3*	15.6	-10.5	-3.5	0.7	-6.3	-0.5
COc1ccccc1C(=O)Nc1ccnn1C1CCN(Cc2ncc[nH]2)CC1	-1.2	13.4	-0.5	-2.5	10.1	9.3	·	·	·	·
CC(NC(=O)c1cccc(N(C)C)c1)c1ccc(-n2ccnc2)cc1 (stereo unspecified)	-0.8	17.8	7.2	0.7	1.8	1.8	·	·	·	·
S=c1[nH]nc(C2CC2)n1Cc1ccccc1	-3.7	-6.9	10.5	47.5*	-18.7	-2.8	-3.4	75.0*	-6.7	61.5*
O=[N+]([O-])c1ccc(-c2ccc(/C=N/n3cnnc3)o2)c(Br)c1	-3.1	-6.8	17.1	44.6*	6.8	-25.7	-2.2	7.4	-2.5	57.2*
COc1cc2oc3ccccc3c(=O)c2cc1OC	-2.4	208.2	61.9*	14.2*	10.2	1.6	-2.5	-0.4	-3.5	18.3*	NALP3 yeast conf=71.5*;Casp1 ASC ctr=55.4*;NALP3 yeast rt=58.6*
CCOC(=O)c1ccc(NC(=O)c2nc[nH]c2C(=O)N[C@@H](C)C(=O)OC(C)(C)C)cc1	·	10.9	13.7	·	·	-13.2	·	·	·	·
Cc1cc([N+](=O)[O-])c(C)cc1-c1ccc(/C=N/n2cnnc2)o1	-3.2	0.4	11.4	44.5*	-0.6	-9.0	-1.4	-1.4	-5.4	49.6*
CCCOc1ccc(C(=O)CCN2CCN(C(=O)OCC)CC2)cc1	-1.1	·	·	-1.7	-13.5	·	·	·	·	·
COc1cccc(NC(=O)c2cccc(C(=O)Nc3cccc(OC)c3)c2)c1	-4.7	-0.3	17.9	-0.9	1.9	19.3	·	·	·	·
COc1ccc(OC)c(C2C(C(=O)c3ccco3)=C(O)C(=O)N2Cc2cccnc2)c1 (stereo unspecified)	-1.5	-13.3	16.2	61.1*	3.3	-12.9	-2.4	78.2*	-5.0	67.9*
c1ccc(CNc2nc(-c3ccccn3)nc3ccccc23)cc1	-0.2	-19.2	47.8	18.9*	24.9	-6.8	-3.2	-55.8	-4.2	25.5*
Cc1cc(NCCCn2ccnc2)n2ncc(-c3ccccc3)c2n1	-1.9	7.1	8.0	57.1*	-0.8	·	-0.7	-14.5	1.4*	73.0*
CCNc1nc(-c2ccc(OC(F)F)cc2)c(C)s1	-0.3	-8.1	2.0	-0.8	-11.2	-28.1	·	·	·	·
CC1CC(C)CN(CCCNC(=O)c2ccc3c(c2)N(Cc2ccccc2)C(=O)c2ccccc2S3=O)C1 (stereo unspecified)	-1.2	-8.3	14.4	0.3	10.2	5.4	·	·	·	·
CCN1CCCC1CNC(=O)c1ccc2c(c1)NC(=O)/C(=C\c1ccc(OC)c(OC)c1)S2 (stereo unspecified)	0.8	282.3	1.6	21.2*	11.5	-9.6	-4.0	13.6	-6.9	24.3*

From PubChem BioAssay
